CCR6 antagonist = blocks CCL20-driven beta-arrestin recruitment at human CCR6; P51684; inhibition, % at 20 µM; 340,000 compounds, 0.49% hits; AID 493098; CHO-K1 CCR6 PathHunter beta-arrestin, luminescence, CCL20-stimulated;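 active means compounds whose inhibition of the agonist-driven luminescence signal at 20 µM reaches about 50%, limit read from the data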;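 further: cells stimulated with CCL20 at 14 nM final; plate controls were DMSO with CCL20 for no effect and DMSO without agonist for full effect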
CXCR6 block = CXCR6 (human) receptor inhibition; O00574; CHO-K1 PathHunter CXCR6 beta-arrestin, luminescence; inhibition, % at 20 µM; 360,000 compounds, 0.36% hits; in the data active means inhibition above about 34%, passing the limit was not always enough;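 further: antagonist mode with CXCL16 agonist at 10 nM final; 0% = 10 nM CXCL16 with DMSO and 100% = unstimulated wells without agonist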
Target sequence (O00574 whole entry, looked up): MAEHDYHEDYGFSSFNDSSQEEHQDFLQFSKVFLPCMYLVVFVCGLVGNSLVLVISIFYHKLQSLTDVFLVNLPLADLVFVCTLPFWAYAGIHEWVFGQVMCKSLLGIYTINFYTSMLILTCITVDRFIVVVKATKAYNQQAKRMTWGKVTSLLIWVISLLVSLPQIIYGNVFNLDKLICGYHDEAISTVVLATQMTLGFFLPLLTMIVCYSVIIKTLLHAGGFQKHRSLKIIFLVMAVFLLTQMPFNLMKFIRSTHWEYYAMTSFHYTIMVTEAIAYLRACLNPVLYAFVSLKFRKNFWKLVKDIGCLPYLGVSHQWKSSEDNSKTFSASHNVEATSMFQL
APJ antag = APJ receptor antagonism; CHO-K1 APJ beta-arrestin complementation, luminescence; 330,000 compounds, 0.32% hits; inhibition, % at 20 µM; P35414;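 active means inhibition above about 40% at 20 µM, limit read from the data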;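 further: cells challenged with 10 nM apelin-13 agonist together with compound; plate controls were apelin-13 plus DMSO wells for no effect and DMSO wells lacking apelin-13 for full effect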
Target sequence (P35414 whole entry, looked up): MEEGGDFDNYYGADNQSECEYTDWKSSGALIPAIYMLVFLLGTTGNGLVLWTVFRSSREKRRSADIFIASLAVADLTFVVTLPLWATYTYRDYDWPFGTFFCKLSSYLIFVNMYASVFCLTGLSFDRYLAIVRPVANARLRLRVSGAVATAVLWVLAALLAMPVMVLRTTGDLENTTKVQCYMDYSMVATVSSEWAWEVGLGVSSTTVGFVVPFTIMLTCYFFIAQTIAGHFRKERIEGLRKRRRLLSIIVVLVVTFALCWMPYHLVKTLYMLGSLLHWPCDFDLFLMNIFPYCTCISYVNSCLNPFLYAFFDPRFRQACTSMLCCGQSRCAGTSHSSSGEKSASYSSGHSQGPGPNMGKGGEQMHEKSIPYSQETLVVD
APJ agonist = activates the human apelin receptor APJ; P35414; CHO-K1 APJ PathHunter beta-arrestin, luminescence; 0% DMSO wells, 100% apelin; activation, % at 20 µM; AID 2520; 330,000 compounds, 0.11% hits;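 active means activation more than six SD over the plate average, tested at 20 µM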;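 further: 0% = DMSO alone and 100% = apelin-13 at 10 nM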
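assay system = CHO-K1 APJ beta-arrestin complementation cell line | input = cell density 1000 per well | dosing = compound 20 µM once, DMSO 1% | timing = compound 90 min 25 °C, reagent 1 h | measured by = luminescence from split beta-galactosidase complementation, Galacton Star/Emerald II substrate | read-out basis = APJ agonist activity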
EBI2 antag = EBI2 (human) antagonism; P32249; EBI2 beta-arrestin recruitment, luminescence, 7a,25-OHC stimulated; inhibition, % at 5 µM; 360,000 compounds, 0.81% hits; AID 651636; in the data active means inhibition above about 38%;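 further: enzyme fragment complementation signal reports receptor beta-arrestin coupling in cells; 0% = agonist plus DMSO wells and 100% = wells without agonist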
CXCR6 confirm = CXCR6 antagonism confirmation, single concentration | CHO-K1 CXCR6 PathHunter beta-arrestin, luminescence | shares compounds with CXCR6 block | 700 compounds, 65% hits | AID 602409 | inhibition, % at 20 µM;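 active means mean inhibition over four retests above 40%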;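 further: receptor stimulated with 10 nM CXCL16 agonist; beta-galactosidase fragment complementation upon beta-arrestin recruitment to receptor; plate controls were CXCL16 plus DMSO for no effect and DMSO without CXCL16 for full effect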
An asterisk follows results filed as active; · = not tested or not shown. A selection: hits, their analogues and other compounds. The true share with any hit is near 1.5%.

SMILES | CCR6 antagonist | CXCR6 block | APJ antag | APJ agonist | EBI2 antag | CXCR6 confirm
COc1cc(/C=C/C(=O)NCCn2c(C)cc3ccccc32)cc(OC)c1OC | 6.5 | 0.1 | -2.5 | -0.7 | 8.6 | ·
Cc1ccc(C2C(C#N)=C(N)Oc3n[nH]c(-c4cccs4)c32)cc1 (stereo unspecified) | 19.6 | -0.5 | -9.3 | 0.9 | -4.5 | ·
Cc1ccc(NC(=S)N/N=C/c2ccc([N+](=O)[O-])s2)cc1 | 71.5* | 51.7* | -20.5 | 0.7 | 49.8* | 72.0*
CCOc1ccc(N(CC(=O)Nc2ccccc2C(=O)N2CCOCC2)S(=O)(=O)c2ccc(F)cc2)cc1 | 3.1 | 70.4* | 2.7 | -4.1 | -0.1 | -4.6
O=c1c2ccccc2sn1-c1ccccc1 | 75.6* | 86.5* | -11.6 | 2.2 | 13.1 | 16.3
O=Cc1s/c(=N\S(=O)(=O)c2ccccc2)n(CCCCl)c1Cl | 105.0* | 97.7* | · | · | 21.9 | 104.4*
Cn1nc([N+](=O)[O-])nc1Sc1cccc2cccnc12 | 38.0 | 43.5* | -3.9 | -2.3 | -6.3 | 40.8*
CNC[C@@H](CC1CCCCC1)NC[C@H](CC(C)C)NCCc1cccc(C(F)(F)F)c1 | 40.6 | 42.2* | 15.5 | -8.4 | -11.5 | 37.2
C[N+]1=C(/C=C/Nc2ccccc2Cl)C(C)(C)c2ccccc21 | 22.9 | -8.0 | -6.7 | 1.0 | -1.5 | ·
C[n+]1ccc(/C=N/Nc2nc(Cl)c(C#N)c(Cl)c2Cl)cc1 | 55.8* | 42.5* | 36.9 | -6.0 | 0.2 | 52.0*
O=C(c1ccc(Br)s1)N1CCN(c2ncccn2)CC1 | 5.7 | 41.4* | -8.8 | -5.2 | -4.7 | 2.7
Nc1cccc2c1C(=O)N(C(=O)/C=C/c1cccc(F)c1)C2=O | 53.0* | 50.4* | 19.7 | 0.6 | -0.3 | 45.0*
Cc1ccsc1C(=O)N(C)CC(=O)N(CC(C)C)c1c(N)n(CC(C)C)c(=O)[nH]c1=O | 8.9 | -9.1 | 18.9 | 8.4 | 2.0 | ·
O=C(CSc1nnc(-c2ccco2)n1-c1ccccc1)N1CCOCC1 | 3.9 | 63.4* | 6.6 | -5.7 | -1.9 | 12.0
Nc1cc(=O)[nH]c(SCC(=O)Nc2ccc(Cl)c(Cl)c2)n1 | 2.8 | 43.1* | -2.5 | -4.1 | 0.9 | 5.2
Cc1cccc(C)c1NC(=S)NNc1ncc(C(F)(F)F)cc1Cl | 28.6 | 16.1 | 29.2 | -4.9 | -0.9 | ·
COc1ccc(C(=O)CCC(=O)N2CCN(c3cccc(Cl)c3)CC2)cc1 | 2.8 | -12.3 | 19.6 | -2.5 | 5.2 | ·
C/C(=N\NC(=S)NCCc1ccccc1)c1ccc(Cl)cc1Cl | · | 53.8* | 33.3 | -7.8 | 12.8 | 54.3*
COc1ccc(NC(=S)N(CCc2c(C)[nH]c3ccccc23)Cc2cccnc2)cc1 | 7.2 | 37.2* | -7.2 | -4.1 | 4.8 | 23.4
O=C(CCCl)N1CCN(c2nc(-c3ccccc3)cs2)CC1 | 23.6 | 0.6 | 18.8 | -0.7 | 3.3 | ·
Cc1ccc(OCc2cc(C(=O)N(C)C3CCCc4ccccc43)no2)cc1C (stereo unspecified) | · | 8.4 | · | · | 0.9 | ·
Cc1ccc(S(=O)(=O)ON2C(=O)c3ccccc3C2=O)c(C)c1 | 61.1* | 66.7* | · | · | 3.8 | 27.0
COc1cc(/C=C/C(O)=C/C(=O)/C=C/c2ccc(O)cc2)ccc1O | 60.9* | 40.2* | 3.9 | -9.1 | 13.1 | 44.8*
COc1ccc(Nc2ncccc2C(=O)O)cc1 | -34.6 | 69.5* | -1.4 | 0.5 | -3.1 | 17.4
COC(=O)c1cc([N+](=O)[O-])c(-n2cncn2)c([N+](=O)[O-])c1 | 96.8* | 79.1* | · | · | 10.4 | 95.8*
SMILES | CCR6 antagonist | CXCR6 block | APJ antag | APJ agonist | EBI2 antag | CXCR6 confirm
O=C(c1ccc(S(=O)(=O)N2CCOCC2)cc1)N1CCc2ccccc21 | 10.8 | -3.8 | 5.4 | -3.3 | -9.6 | ·
CN(CCc1ccccn1)C(=O)CCC1CCCN(C(=O)c2cccc(N(C)C)c2)C1 (stereo unspecified) | -3.6 | -8.4 | -0.9 | -3.4 | -3.1 | ·
Cc1cccc(-n2nc3c(c2NC(=O)c2ccc4c(c2)OCO4)CS(=O)(=O)C3)c1C | 4.7 | 2.6 | 9.6 | -1.4 | 4.5 | ·
O=C(CN1CCN(S(=O)(=O)c2ccc(Cl)cc2)CC1)Nc1ccc2c(c1)OCO2 | 3.9 | -3.0 | 0.8 | -1.1 | 10.8 | ·
CCc1ccc(S(=O)(=O)/N=C2\C=C(Nc3ccc(C(=O)O)cc3)C(=O)c3ccccc32)cc1 | 16.4 | 14.1 | 0.7 | -3.6 | -7.7 | ·
CCOC(=O)c1cc([N+](=O)[O-])cc([N+](=O)[O-])c1Sc1ncnc2nc[nH]c12 | · | 45.2* | · | · | -43.5 | 33.5
Cc1ccc(CS(=O)(=O)c2ncc(Cl)c(C(=O)Nc3nnc(C(C)C)s3)n2)cc1 | 2.1 | -9.1 | -15.4 | 0.5 | 38.0 | ·
Cc1ccc2nc3n(c(=O)c2c1)-c1ccc(Cl)cc1C(=O)NC3Cc1ccccc1 (stereo unspecified) | · | · | 9.8 | -1.6 | · | ·
O=C(NCc1ccc2c(c1)OCO2)c1nc(S(=O)(=O)Cc2ccccc2F)ncc1Cl | 48.6 | 70.3* | 17.8 | 6.2 | 24.1 | 62.1*
C=CCSC1=N/C(=C\c2cc(OCC)c(OC(C)=O)c([N+](=O)[O-])c2)C(=O)S1 | 53.1* | 45.7* | 25.1 | -7.4 | -6.5 | 53.6*
COc1ccccc1-c1noc(CCC(=O)Nc2cccc(C)c2)n1 | 21.1 | 61.8* | 9.3 | -4.3 | 8.5 | -5.4
Cn1c(Cc2cccs2)nnc1SCC(=O)Nc1ccc(F)cc1F | -13.4 | -2.5 | 7.0 | -8.0 | -2.5 | ·
CNC[C@@H](Cc1ccccc1)NC[C@@H](CC1CCCCC1)NCCCc1ccccc1 | 41.5 | -3.5 | 32.5 | 8.8 | -26.7 | ·
CCC(=O)OCCNc1cc(Sc2nccn2C)c2nonc2c1[N+](=O)[O-] | 111.6* | 102.0* | · | · | 52.9* | 104.2*
CCC1CN(C(=O)N2CCC(C(=O)NCc3cccc(OC)c3OC)CC2)c2cc(C)ccc2O1 (stereo unspecified) | -4.0 | 1.9 | 14.6 | -0.8 | -4.2 | ·
C[C@@H]1CN([C@H](C)CO)C(=O)CCCn2nncc2CO[C@@H]1CN(C)C(=O)Nc1ccnc(N2CCOCC2)c1 | · | -2.2 | · | · | -2.9 | ·
N#CCCN(C(=O)COC(=O)c1cc(=O)[nH]c2ccccc12)c1ccccc1 | 6.4 | 5.8 | 12.0 | 1.0 | -4.4 | ·
Cc1[nH]n2c(=O)cc(-c3ccc([N+](=O)[O-])cc3)nc2c1-c1ccccc1 | · | 58.7* | 16.9 | -2.5 | 8.2 | 52.2*
Cc1ccc(Cc2cnc(N3C(=N)SC(C)C3=O)s2)cc1 (stereo unspecified) | · | 53.3* | 22.3 | -2.5 | 5.6 | 69.5*
O=C(C=P(c1ccccc1)(c1ccccc1)c1ccccc1)c1ccccc1-c1ccccc1C(=O)C=P(c1ccccc1)(c1ccccc1)c1ccccc1 | 88.4* | 70.6* | · | · | 3.2 | 39.0
O=[N+]([O-])c1ccc(NN=Cc2cccc([N+](=O)[O-])c2)cc1 | 13.6 | -1.6 | · | · | -12.9 | ·
O=C(COC(=O)C1CCN(S(=O)(=O)c2cccs2)CC1)c1cc2ccccc2o1 | 74.4* | 34.3* | 36.6 | -11.7 | 14.9 | 41.8*

Assay outcomes deposited in PubChem BioAssay by Sanford-Burnham Center for Chemical Genomics.
